# Assay results as given in ChEMBL document CHEMBL1671716, “Antimicrobial susceptibility patterns for recent clinical isolates of anaerobic bacteria in South Korea” (2010).
# Tests used:
# Prevotella intermedia [1] = experiment: Antimicrobial activity against Prevotella intermedia after 48 hrs by agar dilution method; format: functional
# In short: (§1)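 CLSI agar dilution (M11-A7); inoculum 10^5 CFU applied by replicator; plates incubated anaerobically 48 h at 37°C. For piperacillin-tazobactam, tazobactam held constant at 4 μg/ml.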
# Prevotella buccae [2] = experiment: Antimicrobial activity against Prevotella buccae assessed as percent susceptible isolates after 48 hrs by agar dilution method; format: functional, Segatella buccae; in short: as §1
# Fusobacterium necrogenes = experiment: Antimicrobial activity against Fusobacterium necrogenes after 48 hrs by agar dilution method; format: functional; in short: as §1
# [3] = test system: Parabacteroides distasonis; experiment: Antimicrobial activity against Bacteroides distasonis assessed as percent susceptible isolates after 48 hrs by agar dilution method; format: functional
# Eubacterium sp. [4] = experiment: Antimicrobial activity against Eubacterium sp. assessed as percent susceptible isolates after 48 hrs by agar dilution method; format: functional; in short: as §1
# Finegoldia magna [5] = experiment: Antimicrobial activity against Finegoldia magna assessed as percent susceptible isolates after 48 hrs by agar dilution method; format: functional; in short: as §1
# Schaalia odontolytica [6] = experiment: Antimicrobial activity against Actinomyces odontolyticus after 48 hrs by agar dilution method; format: functional
# In short: (§2)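 MICs on clinical anaerobe isolates by the CLSI agar dilution method. Inoculum of 10^5 CFU applied with a Steers replicator. Plates incubated 48 h at 37°C in an anaerobic chamber.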
# [7] = test system: Peptostreptococcus anaerobius; experiment: Antimicrobial activity against Peptostreptococcus anaerobius assessed as percent susceptible isolates after 48 hrs by agar dilution method; format: functional
# In short: (§3)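 CLSI agar dilution on recent Korean clinical anaerobe isolates. Inoculum 10^5 CFU per spot by replicator. Plates incubated in an anaerobic chamber at 37°C for 48 h. For piperacillin plus tazobactam, tazobactam was held constant at 4 μg/ml. Resistance and susceptibility rates derived from MICs.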
# Bacteroides fragilis [8] = experiment: Antimicrobial activity against Bacteroides fragilis after 48 hrs by agar dilution method; format: functional; in short: as §2
# Clostridioides difficile [9] = experiment: Antimicrobial activity against Clostridium difficile assessed as percent susceptible isolates after 48 hrs by agar dilution method; format: functional
# Hoylesella oralis [10] = experiment: Antimicrobial activity against Prevotella oralis assessed as percent resistant isolates after 48 hrs by agar dilution method; format: functional; in short: as §3
# Actinomyces naeslundii [11] = experiment: Antimicrobial activity against Actinomyces naeslundii assessed as percent resistant isolates after 48 hrs by agar dilution method; format: functional; in short: as §3
# Bifidobacterium sp. [12] = experiment: Antimicrobial activity against Bifidobacterium sp. assessed as percent susceptible isolates after 48 hrs by agar dilution method; format: functional; in short: as §1
# Hoylesella oralis [13] = experiment: Antimicrobial activity against Prevotella oralis assessed as percent susceptible isolates after 48 hrs by agar dilution method; format: functional
# In short: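 CLSI agar dilution MIC testing of clinical isolates. 10^5 CFU spotted by replicator, plates incubated 48 h at 37°C in an anaerobic chamber. Susceptibility rates derived from the MICs.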
# Anaerococcus prevotii [14] = experiment: Antimicrobial activity against Anaerococcus prevotii assessed as percent susceptible isolates after 48 hrs by agar dilution method; format: functional
# [15] = test system: Bifidobacterium adolescentis; experiment: Antimicrobial activity against Bifidobacterium adolescentis after 48 hrs by agar dilution method; format: functional; in short: as §2
# Bacteroides caccae [16] = experiment: Antimicrobial activity against Bacteroides caccae assessed as percent susceptible isolates after 48 hrs by agar dilution method; format: functional
# Schaalia meyeri = experiment: Antimicrobial activity against Actinomyces meyeri after 48 hrs by agar dilution method; format: functional; in short: as §2
# [17] = test system: Peptoniphilus asaccharolyticus; experiment: Antimicrobial activity against Peptoniphilus asaccharolyticus assessed as percent susceptible isolates after 48 hrs by agar dilution method; format: functional; in short: as §1
# Actinomyces israelii [18] = experiment: Antimicrobial activity against Actinomyces israelii after 48 hrs by agar dilution method; format: functional; in short: as §2
# Phocaeicola vulgatus [19] = experiment: Antimicrobial activity against Bacteroides vulgatus after 48 hrs by agar dilution method; format: functional; in short: as §2
# Bacteroides caccae [20] = experiment: Antimicrobial activity against Bacteroides caccae assessed as percent resistant isolates after 48 hrs by agar dilution method; format: functional; in short: as §3
# Parvimonas micra = experiment: Antimicrobial activity against Peptostreptococcus micros after 48 hrs by agar dilution method; format: functional; in short: as §1
# [21] = test system: Bifidobacterium adolescentis; experiment: Antimicrobial activity against Bifidobacterium adolescentis assessed as percent resistant isolates after 48 hrs by agar dilution method; format: functional; in short: as §3
# Phocaeicola vulgatus [22] = experiment: Antimicrobial activity against Bacteroides vulgatus assessed as percent resistant isolates after 48 hrs by agar dilution method; format: functional; in short: as §3
# Eubacterium sp. [23] = experiment: Antimicrobial activity against Eubacterium sp. assessed as percent resistant isolates after 48 hrs by agar dilution method; format: functional; in short: as §3
# Bifidobacterium sp. [24] = experiment: Antimicrobial activity against Bifidobacterium sp. after 48 hrs by agar dilution method; format: functional; in short: as §2
# Prevotella bivia = experiment: Antimicrobial activity against Prevotella bivia after 48 hrs by agar dilution method; format: functional; in short: as §1
# Actinomyces naeslundii [25] = experiment: Antimicrobial activity against Actinomyces naeslundii after 48 hrs by agar dilution method; format: functional; in short: as §2
# Schaalia odontolytica [26] = experiment: Antimicrobial activity against Actinomyces odontolyticus assessed as percent resistant isolates after 48 hrs by agar dilution method; format: functional; in short: as §3
# Clostridioides difficile [27] = experiment: Antimicrobial activity against Clostridium difficile assessed as percent resistant isolates after 48 hrs by agar dilution method; format: functional
# [28] = test system: Bifidobacterium adolescentis; experiment: Antimicrobial activity against Bifidobacterium adolescentis assessed as percent susceptible isolates after 48 hrs by agar dilution method; format: functional
# [29] = test system: Peptostreptococcus anaerobius; experiment: Antimicrobial activity against Peptostreptococcus anaerobius after 48 hrs by agar dilution method; format: functional; in short: as §1
# Fusobacterium nucleatum = experiment: Antimicrobial activity against Fusobacterium nucleatum after 48 hrs by agar dilution method; format: functional; in short: as §1
# Finegoldia magna [30] = experiment: Antimicrobial activity against Finegoldia magna after 48 hrs by agar dilution method; format: functional; in short: as §1
# Anaerococcus prevotii [31] = experiment: Antimicrobial activity against Anaerococcus prevotii assessed as percent resistant isolates after 48 hrs by agar dilution method; format: functional; in short: as §3
# Bacteroides fragilis [32] = experiment: Antimicrobial activity against Bacteroides fragilis assessed as percent susceptible isolates after 48 hrs by agar dilution method; format: functional
# Phocaeicola vulgatus [33] = experiment: Antimicrobial activity against Bacteroides vulgatus assessed as percent susceptible isolates after 48 hrs by agar dilution method; format: functional
# Bacteroides caccae [34] = experiment: Antimicrobial activity against Bacteroides caccae after 48 hrs by agar dilution method; format: functional; in short: as §2
# Anaerococcus prevotii [35] = experiment: Antimicrobial activity against Anaerococcus prevotii after 48 hrs by agar dilution method; format: functional; in short: as §2
# Prevotella buccae [36] = experiment: Antimicrobial activity against Prevotella buccae assessed as percent resistant isolates after 48 hrs by agar dilution method; format: functional, Segatella buccae; in short: as §3
# [37] = test system: Parabacteroides distasonis; experiment: Antimicrobial activity against Bacteroides distasonis after 48 hrs by agar dilution method; format: functional; in short: as §2
# [38] = test system: Parabacteroides distasonis; experiment: Antimicrobial activity against Bacteroides distasonis assessed as percent resistant isolates after 48 hrs by agar dilution method; format: functional; in short: as §3
# Finegoldia magna [39] = experiment: Antimicrobial activity against Finegoldia magna assessed as percent resistant isolates after 48 hrs by agar dilution method; format: functional; in short: as §3
# Bifidobacterium sp. [40] = experiment: Antimicrobial activity against Bifidobacterium sp. assessed as percent resistant isolates after 48 hrs by agar dilution method; format: functional; in short: as §3
# Bacteroides ovatus = experiment: Antimicrobial activity against Bacteroides ovatus assessed as percent resistant isolates after 48 hrs by agar dilution method; format: functional; in short: as §3
# Prevotella intermedia [41] = experiment: Antimicrobial activity against Prevotella intermedia assessed as percent resistant isolates after 48 hrs by agar dilution method; format: functional; in short: as §3
# Actinomyces israelii [42] = experiment: Antimicrobial activity against Actinomyces israelii assessed as percent resistant isolates after 48 hrs by agar dilution method; format: functional; in short: as §3
compound,measurement,setting,value
O=C(N[C@H](CO)[C@H](O)c1ccc([N+](=O)[O-])cc1)C(Cl)Cl [CHLORAMPHENICOL],MIC,Prevotella intermedia [1],0.5 µg/mL
same,MIC50,Prevotella intermedia [1],0.5 µg/mL
same,MIC90,Prevotella intermedia [1],1 µg/mL
same,Activity,Prevotella buccae [2],100%
same,MIC,Fusobacterium necrogenes,0.13 µg/mL
same,Activity,[3],98%
same,Activity,Eubacterium sp. [4],92%
same,Activity,Finegoldia magna [5],100%
same,MIC,Schaalia odontolytica [6],1 µg/mL
same,MIC50,Schaalia odontolytica [6],1 µg/mL
same,MIC90,Schaalia odontolytica [6],2 µg/mL
same,Activity,[7],100%
same,MIC50,Bacteroides fragilis [8],4 µg/mL
same,MIC90,Bacteroides fragilis [8],4 µg/mL
same,Activity,Clostridioides difficile [9],83%
same,Activity,Hoylesella oralis [10],0%
same,Activity,Actinomyces naeslundii [11],0%
same,Activity,Bifidobacterium sp. [12],92%
same,Activity,Hoylesella oralis [13],100%
same,Activity,Anaerococcus prevotii [14],93%
same,MIC,[15],1 µg/mL
same,MIC50,[15],1 µg/mL
same,MIC90,[15],2 µg/mL
same,Activity,Bacteroides caccae [16],98%
same,MIC,Schaalia meyeri,1 µg/mL
same,MIC50,Schaalia meyeri,1 µg/mL
same,MIC90,Schaalia meyeri,2 µg/mL
same,Activity,[17],100%
same,MIC,Actinomyces israelii [18],1 µg/mL
same,MIC50,Actinomyces israelii [18],1 µg/mL
same,MIC90,Actinomyces israelii [18],2 µg/mL
same,MIC,Phocaeicola vulgatus [19],4 µg/mL
same,MIC50,Phocaeicola vulgatus [19],4 µg/mL
same,MIC90,Phocaeicola vulgatus [19],8 µg/mL
same,Activity,Bacteroides caccae [20],0%
same,MIC50,Parvimonas micra,2 µg/mL
same,MIC90,Parvimonas micra,2 µg/mL
same,Activity,[21],0%
same,Activity,Phocaeicola vulgatus [22],0%
same,Activity,Eubacterium sp. [23],0%
same,MIC,Bifidobacterium sp. [24],1 µg/mL
same,MIC50,Bifidobacterium sp. [24],1 µg/mL
same,MIC90,Bifidobacterium sp. [24],2 µg/mL
same,MIC50,Prevotella bivia,4 µg/mL
same,MIC90,Prevotella bivia,8 µg/mL
same,MIC,Actinomyces naeslundii [25],1 µg/mL
same,MIC50,Actinomyces naeslundii [25],1 µg/mL
same,MIC90,Actinomyces naeslundii [25],2 µg/mL
same,Activity,Schaalia odontolytica [26],0%
same,Activity,Clostridioides difficile [27],0%
same,Activity,[28],92%
same,MIC50,[29],2 µg/mL
same,MIC90,[29],2 µg/mL
same,MIC,Fusobacterium nucleatum,0.13 µg/mL
same,MIC50,Finegoldia magna [30],4 µg/mL
same,MIC90,Finegoldia magna [30],4 µg/mL
same,Activity,Anaerococcus prevotii [31],0%
same,Activity,Bacteroides fragilis [32],98%
same,Activity,Phocaeicola vulgatus [33],98%
same,MIC,Bacteroides caccae [34],4 µg/mL
same,MIC50,Bacteroides caccae [34],4 µg/mL
same,MIC90,Bacteroides caccae [34],8 µg/mL
same,MIC50,Anaerococcus prevotii [35],4 µg/mL
same,MIC90,Anaerococcus prevotii [35],8 µg/mL
same,Activity,Prevotella buccae [36],0%
same,MIC,[37],4 µg/mL
same,MIC50,[37],4 µg/mL
same,MIC90,[37],8 µg/mL
same,Activity,[38],0%
same,Activity,Finegoldia magna [39],0%
same,Activity,Bifidobacterium sp. [40],0%
same,Activity,Bacteroides ovatus,0%
same,Activity,Prevotella intermedia [41],0%
same,Activity,Actinomyces israelii [42],0%
